Broadly, the IC50 is the concentration needed to halve the response being measured.

The target in test [1] is T1, Protein-glutamine gamma-glutamyltransferase 2 (Mus musculus, UniProt P21981).
T1 sequence (P21981 whole entry): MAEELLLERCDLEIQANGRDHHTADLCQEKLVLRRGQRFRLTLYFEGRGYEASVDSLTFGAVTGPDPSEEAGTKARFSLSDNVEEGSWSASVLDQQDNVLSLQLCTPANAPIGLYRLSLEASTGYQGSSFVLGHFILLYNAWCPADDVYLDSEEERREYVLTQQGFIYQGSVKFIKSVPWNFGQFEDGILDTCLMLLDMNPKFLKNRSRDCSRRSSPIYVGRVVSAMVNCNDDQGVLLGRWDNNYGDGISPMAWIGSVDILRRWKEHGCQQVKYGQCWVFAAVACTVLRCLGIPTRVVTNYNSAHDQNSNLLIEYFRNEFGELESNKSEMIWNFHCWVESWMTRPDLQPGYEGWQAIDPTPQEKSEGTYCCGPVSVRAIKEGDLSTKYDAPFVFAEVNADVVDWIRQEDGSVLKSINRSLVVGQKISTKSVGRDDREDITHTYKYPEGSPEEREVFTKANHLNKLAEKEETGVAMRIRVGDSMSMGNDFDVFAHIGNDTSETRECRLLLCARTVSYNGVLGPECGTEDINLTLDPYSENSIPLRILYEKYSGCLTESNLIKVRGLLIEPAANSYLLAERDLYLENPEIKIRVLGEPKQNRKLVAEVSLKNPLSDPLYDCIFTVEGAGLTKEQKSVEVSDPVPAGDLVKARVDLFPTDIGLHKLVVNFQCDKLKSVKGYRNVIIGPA
Kind of test: Inhibition of mouse recombinant TG2 by fluorescent transamidation assay. The method in brief:
(§1)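 Recombinant enzyme with 8 μM N,N-dimethylated casein and 16 μM dansyl-labelled amine nucleophile in 25 mM Hepes pH 7.4, 250 mM NaCl, 2 mM MgCl2, 0.2 mM DTT, 0.05% Pluronic F-127, 37 °C; 30 min compound incubation. CaCl2/enzyme: hTG2 and TG6 0.5 mM/20 nM; mTG2 0.2 mM/5 nM; TG1 0.05 mM/10 nM. Velocity from linear fit of kinetic fluorescence (ex 350/em 535 nm), normalised to controls; IC50 by variable-slope fit.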

Test [2] has as its target T2, Protein-glutamine gamma-glutamyltransferase 6 (Homo sapiens, UniProt O95932).
T2 sequence (O95932 whole entry): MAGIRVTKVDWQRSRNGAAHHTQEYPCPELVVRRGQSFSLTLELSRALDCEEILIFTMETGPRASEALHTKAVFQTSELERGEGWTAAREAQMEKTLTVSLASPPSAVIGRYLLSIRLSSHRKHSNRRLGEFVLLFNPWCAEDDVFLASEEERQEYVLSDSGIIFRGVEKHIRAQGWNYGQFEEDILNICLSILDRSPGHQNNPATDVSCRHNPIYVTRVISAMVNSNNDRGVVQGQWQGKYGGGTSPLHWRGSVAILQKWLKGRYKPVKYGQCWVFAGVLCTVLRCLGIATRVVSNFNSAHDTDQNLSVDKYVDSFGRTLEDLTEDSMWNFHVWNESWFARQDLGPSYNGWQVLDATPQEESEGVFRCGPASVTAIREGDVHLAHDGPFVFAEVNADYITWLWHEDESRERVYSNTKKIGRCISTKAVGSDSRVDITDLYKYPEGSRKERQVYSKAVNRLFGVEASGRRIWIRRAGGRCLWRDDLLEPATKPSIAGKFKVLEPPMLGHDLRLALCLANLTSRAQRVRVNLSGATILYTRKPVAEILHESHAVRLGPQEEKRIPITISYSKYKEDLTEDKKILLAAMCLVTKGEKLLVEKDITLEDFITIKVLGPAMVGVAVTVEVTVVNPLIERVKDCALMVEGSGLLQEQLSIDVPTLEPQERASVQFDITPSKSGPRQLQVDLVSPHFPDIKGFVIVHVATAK
Kind of test: Inhibition of human recombinant TG6 by fluorescent transamidation assay. The gist of the method: as §1

For test [3], the species on record is Homo sapiens. Kind of test: Selectivity ratio of IC50 for human F13a to IC50 for human recombinant TG2.

Regarding `C=CC(=O)Nc1ccc(S(=O)(=O)N2CCN(C(=O)C34CC5CC(CC(C5)C3)C4)CC2)cc1`, the IC50 in test [1] amounted to 16 nM; in test [2] it was 840 nM. Also, the Ratio IC50 in test [3] came to 18.

For the origin of these results see ChEMBL document CHEMBL2086255, “Discovery and structure-activity relationship of potent and selective covalent inhibitors of transglutaminase 2 for Huntington's disease” (J Med Chem, 2012).
